Screening results deposited in PubChem BioAssay by Broad Institute.
EWS-Fli inh = blocks EWS/Fli oncoprotein-driven transcription; A673 NR0B1-luciferase reporter, viability-normalised; inhibition, % at 12.6 µM; hit rate 0.67% among 350,000; AID 651661;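 active means mean inhibition of at least 50% after viability correction, with every replicate also passing that limit; inconclusive means mean reaches 50% but only one of two replicates passes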;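 further: firefly luciferase signal divided by Alamar Blue viability fluorescence both relative to DMSO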
Ecoli rRNA inh = selective bacterial rRNA inhibition in E. coli; E. coli WT GFP vs humanized-ribosome RFP mutants, fluorescence, 24 h; stronger effect = lower value; DMSO median 0, no signal -100; GFP signal change (wild-type ribosome), % (no concentration beside the values); hit rate 1.6% among 350,000;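 active means significant combined selectivity score with lowered wild-type GFP, culture density cut under 30%, mutant RFP and density less affected; inactive means any of these conditions unmet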
LGR2 inh = blocks bursicon-induced cAMP signaling via Drosophila LGR2; HEK293 LGR2, CRE-luciferase, bursicon-stimulated, 4 h; inhibition, % at 9.99 µM; hit rate 0.35% among 380,000; AID 720647;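 active means drop in luminescence signal, shown as inhibition above about 50% in the replicate tests, limit read from the data, passing the limit was not always enough; inconclusive means probably only some replicates passing the limit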;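 further: agonist challenge used bursicon conditioned medium at about half maximal strength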
E-selectin induc = induces E-selectin expression in human endothelial cells | P16581 | HUVEC E-selectin immunofluorescence imaging; normalized: neutral wells 0, TNF-alpha wells 100 | activation, % at 7.58 µM | hit rate 0.37% among 260,000 | AID 686992;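 active means mean E-selectin-positive cell signal at least 10% of the positive control, reached in at least 60% of replicates, without over 20% cell loss; inconclusive means no rule given, readout overlaps actives, possibly toxicity-flagged; inactive means the rest, including those meeting only one limit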
Target sequence (P16581 whole entry, looked up): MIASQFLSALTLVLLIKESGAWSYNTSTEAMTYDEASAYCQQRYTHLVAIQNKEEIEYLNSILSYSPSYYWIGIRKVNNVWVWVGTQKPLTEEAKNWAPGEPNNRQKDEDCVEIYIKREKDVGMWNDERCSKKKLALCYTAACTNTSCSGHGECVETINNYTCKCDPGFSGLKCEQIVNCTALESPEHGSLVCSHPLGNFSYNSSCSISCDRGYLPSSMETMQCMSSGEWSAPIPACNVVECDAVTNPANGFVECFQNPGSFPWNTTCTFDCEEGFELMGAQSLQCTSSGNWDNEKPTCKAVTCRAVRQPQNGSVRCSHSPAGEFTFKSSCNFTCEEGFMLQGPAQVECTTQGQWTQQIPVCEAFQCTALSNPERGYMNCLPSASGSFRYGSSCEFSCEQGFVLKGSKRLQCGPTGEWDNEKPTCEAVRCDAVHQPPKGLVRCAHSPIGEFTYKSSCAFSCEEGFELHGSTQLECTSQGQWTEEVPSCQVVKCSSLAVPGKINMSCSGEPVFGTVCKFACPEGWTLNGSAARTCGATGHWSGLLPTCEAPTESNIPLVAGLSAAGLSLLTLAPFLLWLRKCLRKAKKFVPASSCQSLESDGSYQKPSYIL
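Test system: HUVEC | Signal: Immunofluorescence imaging | Read-out: Percent E-selectin-positive cells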
* = called active by the depositor; u = inconclusive; x = not tested or not shown. Shown are actives, neighbours in structure and some others; about 2.4% of the full set was active somewhere.

SMILES | EWS-Fli inh | Ecoli rRNA inh | LGR2 inh | E-selectin induc
Cc1ccc(O)c(-c2cc(C(=O)Nc3ccc(S(=O)(=O)Nc4nccc(C)n4)cc3)[nH]n2)c1 | 2 | -29* | -3 | 6
O=C(C[C@@H]1CC[C@@H](NC(=O)Nc2ccccc2F)[C@@H](CO)O1)NCc1ccc(-c2ccccc2)cc1 | -3 | -10 | -8 | 0
Cc1ccccc1S(=O)(=O)N1C[C@@H](O)COC[C@@H]2O[C@H](CC(=O)N3CCN(C)CC3)CC[C@H]21 | -1 | 4 | -13 | 0
Cc1ccc(C2=C(O)c3ccccc3C(=O)C2=O)cc1 | 7 | -9 | 6 | 1
CCC(=O)Oc1cccc(C(=O)Nc2cccc(NC(=O)c3ccco3)c2)c1 | 4 | -9 | 27 | 38*
O=C1C(=O)c2ccccc2C(O)=C1c1cccc([N+](=O)[O-])c1 | -9 | -24* | 3 | 4
COc1cc(N/N=C(\C)c2ccc(O)c(C)c2)nc(-c2ccccc2)n1 | -45 | -37* | 11 | x
C[C@@H]1CN([C@H](C)CO)C(=O)Cc2cc(NS(=O)(=O)c3ccccc3)ccc2O[C@H]1CN(C)Cc1ccc(C(F)(F)F)cc1 | x | 0 | 16 | 2
Cc1ccc(S(=O)(=O)N[C@H]2CC[C@@H](CC(=O)NCCc3ccncc3)O[C@@H]2CO)cc1 | 0 | 2 | 13 | 0
O=C(NCCc1ccccc1)[C@H]1[C@H](CO)[C@H]2Cn3c(cccc3=O)[C@H]2N1Cc1cccnc1 | -8 | 0 | -12 | 0
COc1ccccc1CN(Cc1cc2cc(C)cc(C)c2[nH]c1=O)Cc1nnnn1CC1CCCO1 (stereo unspecified) | 10 | 7 | 8 | x
N=c1c2c(n(Cc3ccc(F)cc3)c3c1CCC3)CCC2 | 11 | -29* | -3 | x
O=C(CN1C(=O)NC2(CCCc3ccccc32)C1=O)c1ccc(Br)cc1 (stereo unspecified) | 5 | -36* | 7 | 0
Cc1ccc(S(=O)(=O)N(C)CC(=O)NCCCc2ccccc2)cc1 | 13 | -24* | -9 | x
Cc1ccnc(NC(=O)CCC(=O)c2cccs2)c1 | 78* | 3 | 89* | -1
N=c1c2c3c(sc2ncn1Cc1ccccc1)CCCC3 | x | x | -1 | 0
C[C@H](CO)N1C[C@H](C)[C@@H](CN(C)C(=O)C2CC2)Oc2cc(-c3cncnc3)ccc2S1(=O)=O | -11 | 6 | 13 | 0
Cc1cc(SCC(=O)c2ccccc2)n2ncc(-c3ccccc3)c2n1 | -104 | -51* | -62 | 7
CC1=CC2=NC(=O)/C(=C/c3cccn3Cc3ccccc3)C(=N)N2O1 | 5 | -35* | 10 | 0
Fc1ccc(Nc2nc(NCc3ccco3)c3ccccc3n2)cc1 | 16 | -41* | 32 | 0
Cc1c2ccncc2cc2c1[nH]c1ccccc12 | 4 | -65 | -3 | 3
Cc1nn(-c2ccccc2)c2c1C1(C(=O)N3c4c(cccc41)C(C)CC3(C)C)C(C#N)=C(N)O2 (stereo unspecified) | 22 | -46* | -1 | x
Cc1ccc(S(=O)(=O)Nc2ccc3c(c2)C(=O)N([C@@H](C)CO)C[C@@H](C)[C@@H](CN(C)C)OCCCC[C@H](C)O3)cc1 | -7 | 2 | -5 | 0
O=C(NCCc1ccccc1)c1ccc2c(c1)OCCO2 | 90* | x | 102* | 0
O=C(COC(=O)c1cc([N+](=O)[O-])ccc1N1CCOCC1)Nc1ccc(Cl)cc1 | 9 | -34* | -2 | x
SMILES | EWS-Fli inh | Ecoli rRNA inh | LGR2 inh | E-selectin induc
COc1cc(/C=C/C(=O)c2ccc(F)cc2)cc(OC)c1OC | 9 | -5 | x | x
CC(=O)Nc1ccc2c(c1)CC(=O)N(C)C[C@H](C)[C@@H](CN(C)C(C)=O)O2 | x | 0 | x | x
Nc1c(N(CCC2=CCCCC2)C(=O)COc2ccc(F)cc2Cl)c(=O)[nH]c(=O)n1Cc1ccccc1 | 58* | 6 | -8 | -2
COc1ccc(NC(=O)c2cccc3c(-c4cnn(C)c4)coc23)cc1 | -47 | -5 | -56 | 0
COc1ccc(F)cc1C(=O)C1CCCN(Cc2cn(C)c3ccccc23)C1 (stereo unspecified) | 13 | -31* | 6 | x
CCC(=O)N1C[C@@H](C)[C@@H](OC)CN(C)C(=O)c2ccc(NC(=O)c3cnccn3)cc2OC[C@H]1C | 5 | 0 | 2 | 0
CCOc1ccc([C@@H]2CC=C(C(=O)O)CN2S(=O)(=O)c2ccc(C)cc2)cc1 | -10 | -26* | x | 0
O=C1N=C(N2CCN(c3ccccc3)CC2)S/C1=C\c1cn[nH]c1-c1ccccc1 | 3 | 2 | 60* | x
O=Cc1s/c(=N\S(=O)(=O)c2ccccc2)n(CCCCl)c1Cl | 55* | 4 | 72* | -1
COc1ccc2nc3cc(Cl)ccc3c(C#N)c2c1 | -4 | 3 | x | 0
C[C@@H]1CN([C@@H](C)CO)C(=O)Cc2cc(NC(=O)Nc3ccc4c(c3)OCO4)ccc2O[C@H]1CN(C)C(=O)Nc1ccc(F)cc1 | -15 | -1 | 23 | 0
Cc1noc(C)c1S(=O)(=O)N(C)C[C@@H]1OCCCC[C@@H](C)Oc2ccc(NC(=O)CCCN(C)C)cc2C(=O)N([C@H](C)CO)C[C@H]1C | 1 | -1 | 7 | 0
CCCN(C)C[C@H]1Oc2cc(C#Cc3cccc(F)c3)ccc2S(=O)(=O)N([C@H](C)CO)C[C@@H]1C | 11 | -1 | -15 | -1
CCCCOC(=O)/C=C/c1c(C)[nH]c(=O)[nH]c1=O | -1 | -34* | -5 | 0
CCN(CC)C(=O)Oc1nnc(SC(C)C)n1-c1ccc(Cl)cc1 | 12 | -29* | x | x
COc1ccc(Cl)cc1NC(=O)Nc1cccc([N+](=O)[O-])c1C | x | -32* | 12 | x
COc1ccc2c3c([nH]c2c1)[C@H](CO)N(Cc1cccnc1)CC31CCN(C(=O)c2cccnc2)CC1 | -14 | 5 | 1 | -1
COCC(=O)N(C[C@H]1N[C@H](CO)[C@@H]1c1ccc(-c2ccccc2)cc1)C(C)C | -6 | 3 | 1 | 0
COC(=O)c1ccc(/C=N/Nc2nc(C)c(C)s2)cc1 | -102 | -2 | x | x
CC1Sc2ccc(C(=O)Nc3ccc(S(=O)(=O)N(C)C)cc3)cc2NC1=O (stereo unspecified) | 15 | -7 | 1 | x
O=C(Nc1ccc(Br)cc1Br)C1CC(=O)N(Cc2ccccc2)C1 (stereo unspecified) | 3 | -34* | -2 | x
COc1ccc(CNC(=O)C[C@@H]2CC[C@@H](NC(=O)c3ccc4c(c3)OCO4)[C@H](CO)O2)cc1 | 2 | 1 | -9 | 0
Cc1cccc(S(=O)(=O)N2CCCCN3[C@H](C2)[C@H](c2ccc(C#CC(C)C)cc2)[C@@H]3CO)c1 | 8 | 5 | 19 | -1
O=C(NC(=O)c1cccc(F)c1)OC[C@@H]1CCCN2CCCC[C@H]12 | -4 | 7 | -2 | 0
COc1ccc(NC(=O)CN(C)S(=O)(=O)c2cccs2)cc1 | x | x | 22 | x
SMILES | EWS-Fli inh | Ecoli rRNA inh | LGR2 inh | E-selectin induc
COc1ccc2c3c([nH]c2c1)[C@@H](CO)N(C(=O)c1cccnc1)CC31CCN(C(=O)NC(C)C)CC1 | -3 | 3 | 3 | 0
CCCNC(=O)C[C@@H]1CC[C@H]2[C@@H](COc3ccc(NC(=O)c4cccs4)cc3C(=O)N2C)O1 | -2 | -1 | 2 | 0
Cc1cc(C)c(S(=O)(=O)NCCn2c(C)cc3ccccc32)c(C)c1 | 16 | -6 | 6 | 101*
C[C@H](O)[C@@H]1CN2CCc3c([nH]c4c(-c5ccccc5)cccc34)[C@@H]2C[C@@H]1N(C)C(=O)Nc1ccccc1 | -4 | -34 | -9 | 0
CC(=O)Nc1ccc(-c2ccnc3c2CC(C(=O)NCc2cccc(Cl)c2)O3)cc1 (stereo unspecified) | 70* | -20 | x | 1
CCOCC(=O)NC1CCc2cc(OC)c(OC)c(OC)c2-c2ccc(SC)c(=O)cc21 (stereo unspecified) | u | 15 | 11 | 0
